# How the values were obtained:
# [1] = target: Histamine H2 receptor (Cavia porcellus) (UniProt P47747); assay: […] activity tested against histamine H2 receptor on guinea pig atrium; assay type: functional, tissue-based; conditions: Cardiac atrium
# Method in brief: (§1)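 Isolated, spontaneously beating guinea pig right atrium, standard functional H2 method. Each test run at least in triplicate.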
# [2] = target: Histamine H1 receptor (Cavia porcellus) (UniProt P31389); assay: […] activity tested against histamine H1 receptor on guinea pig ileum; assay type: functional, tissue-based
# Method in brief: (§2)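 Isolated guinea pig ileum, standard functional H1 method. Each test run at least in triplicate.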
# Histamine H3 receptor [3] = target: T1, Histamine H3 receptor (Rattus norvegicus, UniProt Q9QYN8); assay: Binding affinity towards Histamine H3 receptor on synaptosomes from rat cerebral cortex; assay type: subcellular, Brain
# Method in brief: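 Rat cerebral cortex homogenized in ice-cold 50 mM Na2HPO4/KH2PO4, pH 7.5, then washed membranes after two differential centrifugations. Incubated 60 min at 25 °C with [3H]-(R)-α-methylhistamine and drugs at various concentrations. Stopped by ice-cold dilution, vacuum-filtered through glass-fibre filters, scintillation counted. Nonspecific binding defined with 3 µM thioperamide.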
# Histamine H3 receptor [4] = target: T1, Histamine H3 receptor; assay: (§3) In vitro antagonistic activity tested against Histamine H3 receptor on synaptosomes from rat cerebral cortex; assay type: functional, subcellular, Brain
# Method in brief: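 Preloaded 30 min with L-[3H]histidine (0.4 µM) at 37 °C in modified Krebs-Ringer. Washed, resuspended in 2 mM K+ medium, then depolarized 2 min with 2 or 30 mM K+ (final). […] Stopped by rapid centrifugation; liquid scintillation. Ki by Cheng-Prusoff; mean ± SEM, ≥3 determinations.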
# Histamine H3 receptor [5] = target: T1, Histamine H3 receptor; assay: as §3; assay type: functional, subcellular, Brain; remark: listed apart in the source
# Method in brief: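 Rat cerebral cortex synaptosomes preincubated 30 min at 37 °C with L-[3H]histidine (0.4 µM) in modified Krebs-Ringer, washed, resuspended in 2 mM K+ medium. […] Ki via Cheng-Prusoff; mean ± SEM, at least three determinations.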
# [6] = target: Histamine H1 receptor (Cavia porcellus) (UniProt P31389); assay: […] activity against histamine H1 receptor on guinea pig ileum; assay type: functional, tissue-based; method in brief: as §2
# [7] = target: Histamine H2 receptor (Cavia porcellus) (UniProt P47747); assay: […] activity against histamine H2 receptor on guinea pig atrium; assay type: functional, tissue-based; conditions: Cardiac atrium; method in brief: as §1
# Histamine H3 receptor [8] = target: T1, Histamine H3 receptor; assay: In vitro antagonistic activity against histamine H3 receptor on rat cerebral cortex; assay type: functional, tissue-based
# Method in brief: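 Synaptosomes were preloaded 30 min with L-[3H]histidine (0.4 µM) at 37 °C in modified Krebs-Ringer, then washed and resuspended in 2 mM K+ medium. […] The reaction was stopped by centrifugation and read by scintillation. Ki by Cheng-Prusoff, mean ± SEM, n≥3.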
# [9] = target: Histamine H3 receptor (Mus musculus) (UniProt P58406); assay: In vivo antagonistic activity was tested against histamine H3 receptor after oral administration to mouse; assay type: functional, organism-based
# Method in brief: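 Swiss mice dosed perorally. Read-out was the increase in brain Nτ-methylhistamine levels.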
# T1 sequence (Q9QYN8 whole entry): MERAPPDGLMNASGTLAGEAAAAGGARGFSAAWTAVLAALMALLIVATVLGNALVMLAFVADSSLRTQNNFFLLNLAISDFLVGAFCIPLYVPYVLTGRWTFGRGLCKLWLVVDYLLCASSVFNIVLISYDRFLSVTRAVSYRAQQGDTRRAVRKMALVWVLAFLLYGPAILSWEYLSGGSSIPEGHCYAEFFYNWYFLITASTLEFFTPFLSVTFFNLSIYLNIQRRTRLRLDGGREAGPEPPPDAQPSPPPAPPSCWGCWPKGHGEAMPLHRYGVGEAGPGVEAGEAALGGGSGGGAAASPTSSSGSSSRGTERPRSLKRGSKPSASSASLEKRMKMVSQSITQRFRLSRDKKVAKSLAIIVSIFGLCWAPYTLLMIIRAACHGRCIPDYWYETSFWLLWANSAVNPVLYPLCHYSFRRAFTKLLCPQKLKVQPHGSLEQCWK
# Sequence of Histamine H1 receptor (Cavia porcellus) (P31389 whole entry): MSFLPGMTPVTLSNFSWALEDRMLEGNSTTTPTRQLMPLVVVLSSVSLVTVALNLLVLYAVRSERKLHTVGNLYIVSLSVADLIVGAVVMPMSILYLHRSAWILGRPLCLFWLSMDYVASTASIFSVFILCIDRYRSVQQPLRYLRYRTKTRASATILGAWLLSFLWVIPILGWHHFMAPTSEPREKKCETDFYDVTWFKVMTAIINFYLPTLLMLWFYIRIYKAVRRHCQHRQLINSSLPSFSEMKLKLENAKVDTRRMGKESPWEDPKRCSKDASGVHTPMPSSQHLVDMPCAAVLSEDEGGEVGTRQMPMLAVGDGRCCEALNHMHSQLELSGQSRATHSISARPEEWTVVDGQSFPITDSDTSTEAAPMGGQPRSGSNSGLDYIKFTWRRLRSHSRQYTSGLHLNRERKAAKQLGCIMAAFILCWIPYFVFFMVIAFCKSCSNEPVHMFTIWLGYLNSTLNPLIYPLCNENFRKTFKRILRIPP
# Sequence of Histamine H2 receptor (Cavia porcellus) (P47747 whole entry): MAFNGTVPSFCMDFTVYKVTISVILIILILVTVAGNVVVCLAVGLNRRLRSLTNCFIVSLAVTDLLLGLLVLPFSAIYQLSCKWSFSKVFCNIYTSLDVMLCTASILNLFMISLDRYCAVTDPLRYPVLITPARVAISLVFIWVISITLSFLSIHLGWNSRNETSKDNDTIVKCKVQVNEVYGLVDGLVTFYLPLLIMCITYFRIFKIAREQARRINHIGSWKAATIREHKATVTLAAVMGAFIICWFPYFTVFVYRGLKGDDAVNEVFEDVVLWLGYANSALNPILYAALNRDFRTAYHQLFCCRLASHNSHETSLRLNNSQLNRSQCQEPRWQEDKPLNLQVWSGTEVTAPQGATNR
# Sequence of Histamine H3 receptor (Mus musculus) (P58406 whole entry): as the sequence (Q9QYN8 whole entry) above, with T15A, A286T, A290G, R387H, I389V counted along it
SMILES,-Log KB [1],-Log KB [2],Ki (Histamine H3 receptor [3]),Ki (Histamine H3 receptor [4]),also measured
O=C(CCCc1ccc(I)cc1)OCCCc1c[nH]cn1,4,4.8,,,
O=C(Cc1ccc(I)cc1)OCCCc1cnc[nH]1,,,12.6 nM,14 nM,
O=C(Nc1ccccc1I)OCCCc1cnc[nH]1,,,25.1 nM,25 nM,
Cc1[nH]cnc1CSCCNC(=N)NCCCc1c[nH]cn1 [IMPROMIDINE],,,,,Ki (Histamine H3 receptor [5]): 63.1 nM; Kb [6]: > 10000 nM; Kb [7]: 501 nM
O=C(Nc1cccc(I)c1)OCCCc1cnc[nH]1,,,7.94 nM,16 nM,
Ic1ccc(OCCCc2c[nH]cn2)cc1,5.2,6.2,,,
O=C(Nc1ccccc1I)OCCCc1c[nH]cn1,4.6,4.8,,,
S=C(NC1CCCCC1)N1CCC(c2cnc[nH]2)CC1 [THIOPERAMIDE],,,,,Ki (Histamine H3 receptor [5]): 3.98 nM; Ki (Histamine H3 receptor [8]): 2 nM; Kb [7]: > 10000 nM
O=C(OCCCc1cnc[nH]1)c1ccccc1I,,,20 nM,39 nM,
O=C(NCc1ccc(I)cc1)OCCCc1c[nH]cn1,4.5,5.1,12.6 nM,12 nM,
Ic1cccc(COCCCc2c[nH]cn2)c1,5.8,5.8,1.26 nM,7 nM,ED50 [9]: > 10 mg/kg
Ic1ccc(CCCOCCCc2c[nH]cn2)cc1,5.1,5.2,7.94 nM,35 nM,
O=C(OCCCc1c[nH]cn1)c1cccc(I)c1,3.8,4.8,3.98 nM,25 nM,
Brc1ccc(COCCCc2c[nH]cn2)cc1,,,1.26 nM,14 nM,ED50 [9]: > 10 mg/kg; Kb [6]: 1260 nM; Kb [7]: 12600 nM
Ic1ccc(COCCCc2c[nH]cn2)cc1 [IODOPROXYFAN],5.2,5.8,1 nM,5 nM,ED50 [9]: > 10 mg/kg
Cc1ccc(C(=O)OCCCc2c[nH]cn2)cc1I,4.2,4.9,,,
Nc1c(I)cc(C(=O)OCCCc2cnc[nH]2)cc1I,,,31.6 nM,146 nM,

SMILES,-Log KB [1],-Log KB [2],Ki (Histamine H3 receptor [3]),Ki (Histamine H3 receptor [4]),also measured
O=C(OCCCc1c[nH]cn1)c1ccc(I)cc1,4.5,4.2,,,
Nc1c(I)cc(C(=O)OCCCc2c[nH]cn2)cc1I,4.6,5.9,,,
O=C(OCCCc1cnc[nH]1)c1ccc(I)cc1,,,7.94 nM,20 nM,
Ic1ccc(OCCCc2cnc[nH]2)cc1,,,3.16 nM,22 nM,
COc1ccc(CCC(=O)OCCCc2cnc[nH]2)cc1I,,,200 nM,232 nM,
Ic1cccc(OCCCc2cnc[nH]2)c1,,,2.51 nM,17 nM,
O=C(Nc1ccc(I)cc1)OCCCc1cnc[nH]1,,,7.94 nM,11 nM,Ki (Histamine H3 receptor [5]): 10 nM
OCCCc1c[nH]cn1,,,631 nM,,ED50 [9]: > 10 mg/kg; Ki (Histamine H3 receptor [5]): 398 nM
Ic1cccc(OCCCc2c[nH]cn2)c1,5.6,6.2,,,
COc1ccc(CCC(=O)OCCCc2c[nH]cn2)cc1I,4.5,< 4,,,
O=C(CCc1ccc(I)cc1)OCCCc1c[nH]cn1,3.6,4.8,79.4 nM,47 nM,
O=C(CCCc1ccc(I)cc1)OCCCc1cnc[nH]1,,,31.6 nM,41 nM,
Cc1ccc(C(=O)OCCCc2cnc[nH]2)cc1I,,,5.01 nM,30 nM,
O=C(Nc1ccc(I)cc1)OCCCc1c[nH]cn1,5.3,4.4,,,ED50 [9]: > 10 mg/kg
O=C(Cc1ccc(I)cc1)OCCCc1c[nH]cn1,3.6,4.5,,,
O=C(Nc1cccc(I)c1)OCCCc1c[nH]cn1,5.3,5.1,,,
O=C(OCCCc1c[nH]cn1)c1ccccc1I,4.6,5.9,,,

# — ChEMBL document CHEMBL1129520 (J Med Chem, 1996)
